Screening data as filed in PubChem BioAssay.
VLA-4 inh = inhibition in a human VLA-4 binding assay; AID 2557; 0.2% of 330,000 active; inhibition, % (about 7 µM as worked out from the volumes in the protocol); VLA-4 expressing cells, ligand binding flow cytometry; in the data active = inhibition above about 50%
Arrestin-AP2 inh = inhibitors of human beta-arrestin and AP2 interaction | 0.31% of 340,000 active | inhibition, % at 10 µM | FITC-arrestin peptide / GST-AP2 beads, flow cytometry; AP2 beta2 appendage carries R879A mutation;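 active = inhibition above a set limit, near 3 SD of compounds lacking own fluorescence, cut at about 54% in these data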;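 also: plate controls were DMSO wells for no effect and 5 µM unlabelled arrestin peptide for full effect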
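System: GST-AP2 R879A glutathione beads | Also added: FITC-arrestin peptide, 50 nM | Times: 12 min plus 1 h, RT | Signal: Bead flow cytometry, FITC channel | Buffer or medium: PBS with 0.05% Tween 20 and 0.1% BSA | Read-out basis: Percent drop in bead-associated FITC signal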
JMJD2C inh = human JMJD2C demethylase inhibition. Q9H3R0. GST-JMJD2C(1-420) H3K9me3 demethylation, DELFIA europium. inhibition, % at 2.35 µM. 0.069% of 330,000 active. AID 2099;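 active = more than half of a compound's replicate wells show inhibition beyond 50%, single wells judged on their own value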;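 also: signal counts dimethyl H3K9 product captured on neutravidin plate; 0% = median of DMSO wells and 100% = 0.3 times that DMSO median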
Target sequence (Q9H3R0 1-420 limits assumed): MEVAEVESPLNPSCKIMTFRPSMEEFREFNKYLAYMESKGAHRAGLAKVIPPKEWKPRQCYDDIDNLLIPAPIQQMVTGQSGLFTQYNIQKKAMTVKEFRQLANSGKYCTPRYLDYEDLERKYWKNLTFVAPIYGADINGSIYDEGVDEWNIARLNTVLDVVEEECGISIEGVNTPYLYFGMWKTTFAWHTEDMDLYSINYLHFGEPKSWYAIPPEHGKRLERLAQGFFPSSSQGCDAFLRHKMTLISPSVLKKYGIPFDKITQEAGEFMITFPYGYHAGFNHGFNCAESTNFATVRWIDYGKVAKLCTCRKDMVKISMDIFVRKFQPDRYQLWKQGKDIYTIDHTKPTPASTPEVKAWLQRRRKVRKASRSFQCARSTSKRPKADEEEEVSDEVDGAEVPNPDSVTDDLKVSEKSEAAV
pCIP destab = lowers stability of the mouse p/CIP coactivator protein; decrease of EGFP signal, % at 10 µM; 0.01% of 290,000 active; Q05BA5; F442A p/CIP-EGFP cells, EGFP fluorescence, 16 h; AID 1984;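 active = EGFP signal decrease of at least 30% at 10 µM or well 3 SD below plate mean, unless failing retest; inactive = the rest, including hits failing retest or dose response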
VLA-4 allo CP = confirmation of allosteric modulators of human VLA-4 integrin | shares compounds with VLA-4 inh | U937 cells, HUTS-21 LIBS mAb binding, flow cytometry; LDV ligand present at threefold Kd | inhibition, % at 6.7 µM | 2% of 1,300 active; in the data active = inhibition above about 40%;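 also: 0% = ligand without compound and 100% = no ligand background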
The depositor's hits bear a star; · = not tested or not shown. Only some compounds are listed: those with a hit (about 0.57% of all), similar ones and a draw of the others.

SMILES	VLA-4 inh	Arrestin-AP2 inh	JMJD2C inh	pCIP destab	VLA-4 allo CP
COc1ccccc1N1CCN(Cc2nc(-c3ccc(F)cc3)oc2C)CC1	51.6*	-0.3	17.3	-12.6	-6.7
COc1ccc(OCC(=O)Nc2ccccc2C(=O)NC(C)C)cc1	1.3	-4.1	6.6	-17.3	-2.2
Cc1ccc(O)c(NC(=O)CN(C)S(=O)(=O)c2ccc(Cl)cc2)c1	-2.0	18.9	-0.1	-5.7	·
N#Cc1ccccc1Cn1cc(/C=C/[N+](=O)[O-])c2ccccc21	42.2	12.4	0.6	-4.7	30.7
COc1ccccc1NS(=O)(=O)c1cc(NC(=O)CNC(=O)c2ccccc2)ccc1C	53.3*	33.0	7.1	-14.4	-0.4
COc1cc2c(cc1NC(=O)COC(=O)[C@@H](NC(=O)c1ccccc1)C(C)C)oc1ccccc12	11.8	-7.7	4.8	8.5	·
CC1(C)C(C(=O)O)N2C(=O)C(NC(=O)Cc3ccccc3)C2S1=O (stereo not drawn)	59.0*	0.5	-0.6	-9.4	-8.2
COc1cccc(-c2sc3cc(OC)c(OC)cc3c2-c2ccc(OCCN3CCCCC3)cc2)c1	·	2.4	·	·	0.0
COc1cc(NS(=O)(=O)c2ccc(N)cc2)ncn1	62.7*	·	-26.1	-0.4	-4.2
CCCCn1cnc2c(=S)nc(N)[nH]c21	3.9	1.1	1.6	2.2	·
NC(=O)CC(NC(=O)c1cccc(Br)c1)c1ccc(N2CCC(N3CCCCC3)CC2)c([N+](=O)[O-])c1 (stereo not drawn)	55.9*	2.5	-12.4	1.7	5.1
CCN(CC)CCNC(=O)c1ccc2c(c1NCCO)C(=O)c1ccccc1C2=O	-19.8	·	3.9	35.8*	·
COc1ccc(-c2cc3nc(C)c(CCC(=O)NCc4ccco4)c(C)n3n2)c(OC)c1	6.7	-12.6	-6.2	-0.5	·
CCC(=O)c1cn(CC(=O)Nc2cccc(OC)c2)c2ccccc12	10.6	30.1	0.1	3.6	5.7
Cc1cc(C)n(-c2nc3c(c(=O)[nH]c(=O)n3C)n2Cc2cccc(Br)c2)n1	54.2*	-17.4	0.0	-15.5	6.4
N#CC1=C2SCCN2C(=O)C(C#N)C12CCCCC2 (stereo not drawn)	4.0	30.0	1.7	-8.8	·
COCC(C)NC(=O)c1ccc(CN2CCc3ccccc3C2)cc1 (stereo not drawn)	-5.6	1.8	-2.1	2.4	·
CC1CCCC(NC(=O)CCNS(=O)(=O)c2ccc(Br)cc2)C1C (stereo not drawn)	52.5*	18.8	-10.3	9.5	-2.1
Cc1ccc(S(=O)(=O)N2CCOCC2)cc1C(=O)N(C)CCOc1ccc(Cl)cc1	0.1	-6.8	0.0	-8.5	·
O=C(COC(=O)c1ccc(O)cc1)Nc1ccc(OC(F)F)cc1	40.2	17.9	4.1	-4.0	·
O=C(c1ccco1)N1CCN(C(=O)N2CCOCC2)CC1	-1.6	-10.1	7.2	-10.7	·
COc1ccc(C(=O)N(Cc2ccco2)Cc2cccs2)c(O)c1	54.5*	23.3	7.5	-16.6	1.1
CC1CCCC(NC(=O)COC(=O)c2cccc(S(=O)(=O)N3CCCCC3)c2)C1C (stereo not drawn)	-21.3	-17.2	2.2	·	·
Cc1ccc(S(=O)(=O)CCC(=O)OCc2ccc(S(=O)(=O)C(C)C)cc2)cc1	51.3*	31.7	-3.1	-2.7	2.6
COCCn1c(-c2ccco2)nc2nc3ccccc3nc21	92.3*	24.8	8.9	-20.7	-3.0
SMILES	VLA-4 inh	Arrestin-AP2 inh	JMJD2C inh	pCIP destab	VLA-4 allo CP
COC(=O)CSc1nc(C)cc(C)c1C#N	8.2	0.8	0.5	-5.5	·
O=C(COC(=O)c1ccc(F)cc1F)NCCNC(=O)COC(=O)c1ccc(F)cc1F	21.7	4.4	22.3	-14.0	·
CC(Sc1nnc2ccccn12)C(=O)NCc1ccc2c(c1)OCO2 (stereo not drawn)	5.2	5.2	-4.0	-0.9	·
Cc1ccnc(SCC(=O)N2CCC(C(N)=O)CC2)n1	50.7*	-8.6	3.7	-1.3	12.3
Cc1cc(N/N=C/c2ccc(O)cc2O)nc(-c2ccccc2O)n1	36.9	2.7	5.1	21.8	·
CCCCOc1ccc(C(=O)Nc2ccc(N3CCN(C(C)=O)CC3)cc2)cc1	-6.5	-0.2	61.2*	1.3	·
CCNc1nc2c(c(=O)n(C)c(=O)n2C)n1Cc1ccc(Cl)cc1	56.6*	-3.3	-28.9	-30.3	5.4
CCCCCN1C(=O)Cn2c(nc3ccccc3c2=O)C1C (stereo not drawn)	42.9	-0.9	5.3	-12.0	0.5
